Legend:
[1] = tested on: Human immunodeficiency virus 1; assay: Antiviral activity against HIV1 NL4.3 infected in human MT4 cells assessed as reduction in virus-induced cytopathic effect preincubated for 30 mins followed by viral infection and measured after 5 days by MTS assay; type: functional, organism-based; conditions: Human immunodeficiency virus 1, NL4.3, MT4
[2] = Cytotoxicity against human MT4 cells assessed as reduction in cell viability measured after 5 days by MTS/PES assay; type: cell-based
How it was run: (§1)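 MT-4 cells (RPMI-1640, 10% FCS, 1% L-glutamine) pre-incubated 30 min at 37 °C with compound, then infected with HIV-1 NL4.3 or HIV-2 ROD according to stock TCID50. After 5 days, CPE scored microscopically and viability read by MTS/PES at A490 to derive EC50; cytotoxicity measured by MTS/PES at 5 days in the same cells. SI = CC50/EC50. Mean ± S.D. of at least 3 experiments.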

[3] = Selectivity index, ratio of CC50 for human MT4 cells to EC50 for HIV1 NL4.3 infected in human MT4 cells; type: toxicity, cell-based; conditions: read-out: Ratio CC50/EC50; how it was run: as §1
[4] = tested on: Enterovirus A71; assay: Antiviral activity against Enterovirus A 71 BrCr infected in human RD cells assessed as reduction in virus-induced cytopathic effect preincubated for 1 day followed by viral infection and measured after 3 days by MTS/PMS method; type: functional, organism-based; conditions: strain BRCR
How it was run: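 RD cells seeded in 96-well plates; next day serial compound dilutions plus virus at low MOI added. Incubation at 37 °C, 5% CO₂ until full CPE in untreated infected controls (3 days). Viability read by MTS/PMS; EC50 as 50% inhibition of virus-induced death from dose-response curves. CC50 from uninfected treated cells in the same setup; SI = CC50/EC50.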

[5] = Selectivity index, ratio of CC50 for human MT4 cells to EC50 for HIV-1 NL4.3 infected in human MT4 cells
[6] = tested on: Human immunodeficiency virus 2; assay: Antiviral activity against HIV-2 ROD infected in human MT4 cells assessed as reduction in virus-induced cytopathic effect preincubated for 30 mins followed by viral infection and measured after 5 days by MTS assay; conditions: Human immunodeficiency virus 2, ISOLATE ROD

SMILES	EC50 [1]	CC50 at 120 h [2]	selectivity ratio [3]	EC50 [4]	selectivity ratio [5]	EC50 [6]
O=C(CCC(CCC(=O)NC(Cc1c(-c2ccc(C(=O)O)cc2)[nH]c2ccccc12)C(=O)O)(CCC(=O)NC(Cc1c(-c2ccc(C(=O)O)cc2)[nH]c2ccccc12)C(=O)O)[N+](=O)[O-])NC(Cc1c(-c2ccc(C(=O)O)cc2)[nH]c2ccccc12)C(=O)O (stereo unspecified)	2.4 µM	71 µM	29.6	12.2 µM	29.6	> 71 µM
O=C(CCC(CCC(=O)NC(Cc1c(-c2ccccc2F)[nH]c2ccccc12)C(=O)O)(CCC(=O)NC(Cc1c(-c2ccccc2F)[nH]c2ccccc12)C(=O)O)[N+](=O)[O-])NC(Cc1c(-c2ccccc2F)[nH]c2ccccc12)C(=O)O (stereo unspecified)	35 µM	> 100 µM	> 3	> 89.4 µM	> 3	> 100 µM
O=C(CCC(CCC(=O)NC(Cc1cn(Cc2ccc(C(=O)O)cc2)c2ccccc12)C(=O)O)(CCC(=O)NC(Cc1cn(Cc2ccc(C(=O)O)cc2)c2ccccc12)C(=O)O)[N+](=O)[O-])NC(Cc1cn(Cc2ccc(C(=O)O)cc2)c2ccccc12)C(=O)O (stereo unspecified)	41 µM	> 100 µM	> 2.4		> 2.4	47 µM
O=C(CCC(CCC(=O)NC(Cc1cn(Cc2ccccc2)c2ccccc12)C(=O)O)(CCC(=O)NC(Cc1cn(Cc2ccccc2)c2ccccc12)C(=O)O)[N+](=O)[O-])NC(Cc1cn(Cc2ccccc2)c2ccccc12)C(=O)O (stereo unspecified)	49 µM	> 100 µM	> 2		> 2	38 µM
O=C(CCC(CCC(=O)NC(Cc1c[nH]c2ccccc12)C(=O)O)(CCC(=O)NC(Cc1c[nH]c2ccccc12)C(=O)O)[N+](=O)[O-])NC(Cc1c[nH]c2ccccc12)C(=O)O (stereo unspecified)	> 100 µM	> 100 µM		> 120 µM		> 100 µM
CN[C@@H]1[C@H](O[C@@H]2OC[C@@H](O)[C@H](O)[C@H]2O)[C@@H](O)[C@H](O[C@H]2c3cc(C)c(C(=O)N[C@H](C)C(=O)O)c(O)c3-c3c(cc4c(c3O)C(=O)c3cc(OC)cc(O)c3C4=O)[C@@H]2O)O[C@@H]1C [PRADIMICIN A]	3.3 µM	> 100 µM	> 30.3		> 30.3	
O=C(CCOCC(COCCC(=O)NC(Cc1c[nH]c2ccccc12)C(=O)O)(COCCC(=O)NC(Cc1c[nH]c2ccccc12)C(=O)O)COCCC(=O)NC(Cc1c[nH]c2ccccc12)C(=O)O)NC(Cc1c[nH]c2ccccc12)C(=O)O (stereo unspecified)	> 250 µM	> 250 µM		> 100 µM		> 250 µM
O=C(CCC(CCC(=O)NC(Cc1c(-c2ccc(Br)cc2)[nH]c2ccccc12)C(=O)O)(CCC(=O)NC(Cc1c(-c2ccc(Br)cc2)[nH]c2ccccc12)C(=O)O)[N+](=O)[O-])NC(Cc1c(-c2ccc(Br)cc2)[nH]c2ccccc12)C(=O)O (stereo unspecified)	> 30 µM	30 µM		65.2 µM		> 30 µM
COc1ccc(-c2[nH]c3ccccc3c2CC(NC(=O)CCC(CCC(=O)NC(Cc2c(-c3ccc(OC)cc3)[nH]c3ccccc23)C(=O)O)(CCC(=O)NC(Cc2c(-c3ccc(OC)cc3)[nH]c3ccccc23)C(=O)O)[N+](=O)[O-])C(=O)O)cc1 (stereo unspecified)	> 9.3 µM	9.3 µM		> 86.6 µM		> 9.3 µM
O=C(CCC(CCC(=O)NC(Cc1cn(Cc2ccc(F)cc2)c2ccccc12)C(=O)O)(CCC(=O)NC(Cc1cn(Cc2ccc(F)cc2)c2ccccc12)C(=O)O)[N+](=O)[O-])NC(Cc1cn(Cc2ccc(F)cc2)c2ccccc12)C(=O)O (stereo unspecified)	43 µM	> 100 µM	> 2.3		> 2.3	34 µM
O=C(CCOCC(COCCC(=O)NC(Cc1cn(Cc2ccc(C(=O)O)cc2)c2ccccc12)C(=O)O)(COCCC(=O)NC(Cc1cn(Cc2ccc(C(=O)O)cc2)c2ccccc12)C(=O)O)COCCC(=O)NC(Cc1cn(Cc2ccc(C(=O)O)cc2)c2ccccc12)C(=O)O)NC(Cc1cn(Cc2ccc(C(=O)O)cc2)c2ccccc12)C(=O)O (stereo unspecified)	> 76 µM	76 µM		> 19.5 µM		> 76 µM
